Measurements taken from ChEMBL document CHEMBL1139303, “One-pot synthesis of 5-phenylimino, 5-thieno or 5-oxo-1,2,3-dithiazoles and evaluation of their antimicrobial and antitumor activity” (2009).
Values after ≈ are worked out from the molar mass of the structure shown. Active and inactive are the calls of the source. The calls are words filed in the database; no cut-off is given here.

Columns and labels:
[1] = system: Escherichia coli; assay: Antibacterial activity against Escherichia coli ATCC 25922 at 50 ug after 24 hrs by agar diffusion method; assay type: functional
In short: (§1)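 Bacteria pre-grown 24 h on nutritive agar (tryptone soy agar for E. faecalis, L. inocua) at 37 °C (30 °C for E. faecalis, L. inocua, B. cereus). Agar well diffusion with 50 µg compound in 80% DMSO; 80% DMSO alone as control. Inhibition zone diameter averaged from triplicate, scored 6-9, 9-12, >12 mm.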

[2] = system: Pseudomonas aeruginosa; assay: Antibacterial activity against Pseudomonas aeruginosa ATCC 27853 at 50 ug after 24 hrs by agar diffusion method; assay type: functional, organism-based; in short: as §1
[3] = system: Klebsiella pneumoniae; assay: Antibacterial activity against Klebsiella pneumoniae CIP 53153 at 50 ug after 24 hrs by agar diffusion method; assay type: functional, organism-based; in short: as §1
[4] = system: Enterococcus faecalis; assay: Antibacterial activity against Enterococcus faecalis CIP 103214 at 50 ug after 24 hrs by agar diffusion method; assay type: functional; in short: as §1
[5] = system: Staphylococcus aureus; assay: Antibacterial activity against Staphylococcus aureus ATCC 25923 at 50 ug after 24 hrs by agar diffusion method; assay type: functional; conditions: for zone of inhibition at 50 µg/disc: Staphylococcus aureus, ATCC 25923, 24 h, read-out: IZ; in short: as §1
[6] = system: Bacillus cereus; assay: Antibacterial activity against Bacillus cereus at 50 ug after 24 hrs by agar diffusion method; assay type: functional; conditions: for zone of inhibition at 50 µg/disc: read-out: IZ; in short: as §1
[7] = system: Listeria innocua; assay: Antibacterial activity against Listeria innocua at 50 ug after 24 hrs by agar diffusion method; assay type: functional; in short: as §1
[8] = system: Staphylococcus aureus; assay: Antibacterial activity against Staphylococcus aureus ATCC 25923 after 24 hrs by broth macrodilution method; assay type: functional; conditions: ATCC 25923, 24 h
In short: (§2)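 Bacteria pre-grown 24 h on nutritive agar (tryptone soy agar for E. faecalis, L. inocua) at 37 °C (30 °C for E. faecalis, L. inocua, B. cereus). MIC and MBC determined by macro-dilution broth method; MBC = lowest concentration killing 99.99% of inoculum. Compounds in DMSO, max 2.13% solvent in cultures. Triplicate.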

[9] = system: Candida albicans; assay: Antifungal activity against Candida albicans ATCC 10231 at 50 ug after 24 hrs by agar diffusion method; assay type: functional
In short: (§3)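 Yeasts grown on yeast extract peptone dextrose medium at 30 °C for 24 h, then agar well diffusion with 50 µg compound in 80% DMSO; 80% DMSO alone as control. Averaged inhibition zone diameter from triplicate, scored 6-9, 9-12 or >12 mm.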

[10] = system: Nakaseomyces glabratus; assay: Antifungal activity against Candida glabrata DSM6425 at 50 ug after 24 hrs by agar diffusion method; assay type: functional; in short: as §3
[11] = system: Candida tropicalis; assay: Antifungal activity against Candida tropicalis DSM 1346 at 50 ug after 24 hrs by agar diffusion method; assay type: functional; in short: as §3
[12] = system: Pichia kudriavzevii; assay: Antifungal activity against Issatchenkia orientalis DSM6128 at 50 ug after 24 hrs by agar diffusion method; assay type: functional, organism-based; in short: as §3
[13] = system: MCF7; assay: Antiproliferative activity against human MCF7 cells after 72 hrs by MTT assay; assay type: functional; conditions: MCF7, 72 h
In short: (§4)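 5000 cells per well added to pre-equilibrated medium at 37 °C; compounds from 10^-3 M DMSO stocks, final 10^-5 M. After 72 h, MTT (5 g/L) for 4 h, formazan dissolved in DMSO, OD 550 nm. % growth inhibition vs 1% DMSO medium (0%) and 10% SDS lysis (100%); mean ± SEM, 24 measures, three independent experiments.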

[14] = system: MDA-MB-231; assay: Antiproliferative activity against human MDA-MB-231 cells after 72 hrs by MTT assay; assay type: functional; conditions: MDA-MB-231, 72 h; in short: as §4
[15] = system: MDA-MB-231; assay: Antiproliferative activity against human MDA-MB-231 cells at 10 uM after 72 hrs by MTT assay; assay type: functional; conditions: MDA-MB-231, 72 h; in short: as §4
[16] = system: Bacillus cereus; assay: Antibacterial activity against Bacillus cereus after 24 hrs by broth macrodilution method; assay type: functional; in short: as §2
[17] = system: Escherichia coli; assay: Antibacterial activity against Escherichia coli ATCC 25922 after 24 hrs by broth macrodilution method; assay type: functional; conditions: ATCC 25922, 24 h; in short: as §2
[18] = system: Candida albicans; assay: Antifungal activity against Candida albicans ATCC 10231 after 24 hrs by broth macrodilution method; assay type: functional; conditions: ATCC 10231, 24 h
In short: (§5)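 Yeasts pre-grown on yeast extract peptone dextrose medium, 30 °C, 24 h. MIC and MFC by macro-dilution broth method; compounds in DMSO, max 2.13% solvent in cultures. Amphotericin B and fluconazole as references. MFC/MIC ratio computed; ≥4 taken as fungistatic. Triplicate.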

[19] = system: Nakaseomyces glabratus; assay: Antifungal activity against Candida glabrata DSM6425 after 24 hrs by broth macrodilution method; assay type: functional; conditions: DSM6425, 24 h; in short: as §5
[20] = system: Candida tropicalis; assay: Antifungal activity against Candida tropicalis DSM 1346 after 24 hrs by broth macrodilution method; assay type: functional; conditions: DSM 1346, 24 h; in short: as §5
[21] = system: Nakaseomyces glabratus; assay: Ratio of MFC to MIC against Candida glabrata DSM6425; assay type: functional; in short: as §5

Structure (SMILES) | Activity [1] | Activity [2] | Activity [3] | Activity [4] | zone of inhibition at 50 µg/disc [5] [mm] | Activity [6] | Activity [7] | Activity [9] | Activity [10] | Activity [11] | Activity [12] | GI50 [13] [µM] | GI50 [14] [µM] | inhibition at 10 µM [15] [%] | Activity [5] | also measured
Cc1nssc1=S | inactive | inactive | inactive | inactive | 6 | inactive | inactive | inactive | inactive | inactive | inactive | > 10 | > 10 | 0 | – | MBC [8]: > 48 µg/mL; MIC [8]: 48 µg/mL (≈ 322 µM)
O=[N+]([O-])c1ccc(-c2nssc2=S)cc1 | inactive | inactive | inactive | inactive | 6 | inactive | inactive | inactive | inactive | inactive | inactive | > 10 | > 10 | 0 | – | –
Fc1ccc(-c2nssc2=S)cc1 | inactive | inactive | inactive | inactive | – | inactive | inactive | inactive | inactive | inactive | inactive | > 10 | > 10 | 0 | inactive | –
S=c1ssnc1-c1ccccc1 | inactive | inactive | inactive | inactive | 12 | – | inactive | inactive | inactive | inactive | inactive | > 10 | > 10 | 0 | – | zone of inhibition at 50 µg/disc [6]: 9 mm; MBC [8]: > 48 µg/mL; MIC [8]: 32 µg/mL (≈ 151 µM); MBC [16]: > 48 µg/mL; MIC [16]: > 48 µg/mL
S=c1ssnc1-c1cc2ccccc2o1 | inactive | inactive | inactive | inactive | – | inactive | inactive | inactive | inactive | inactive | inactive | > 10 | > 10 | 0 | inactive | –
O=[N+]([O-])c1ccc(-c2nss/c2=N\c2ccccc2)cc1 | inactive | inactive | inactive | inactive | – | inactive | inactive | inactive | inactive | inactive | inactive | 10 | > 10 | 0 | inactive | –
Fc1ccc(-c2nss/c2=N\c2ccccc2)cc1 | inactive | inactive | inactive | inactive | – | inactive | inactive | inactive | inactive | inactive | inactive | 10 | > 10 | 0 | inactive | –
Cc1nss/c1=N\c1ccccc1 | inactive | inactive | inactive | inactive | – | inactive | inactive | inactive | inactive | inactive | inactive | > 10 | > 10 | 0 | inactive | –
O=c1ssnc1-c1ccccc1 | – | inactive | inactive | inactive | – | inactive | inactive | inactive | inactive | inactive | inactive | > 10 | > 10 | 0 | inactive | zone of inhibition at 50 µg/disc ([1]; ATCC 25922, 24 h, read-out: IZ): 6 mm; MBC [17]: > 48 µg/mL; MIC [17]: > 48 µg/mL
CCOC(=O)c1nss/c1=N\c1ccccc1 | inactive | inactive | inactive | inactive | 6 | – | inactive | – | – | – | inactive | > 10 | > 10 | 0 | – | zone of inhibition at 50 µg/disc [6]: 6 mm; MBC [8]: > 48 µg/mL; MIC [8]: 48 µg/mL (≈ 180 µM); MBC [16]: > 48 µg/mL; MIC [16]: 48 µg/mL (≈ 180 µM); zone of inhibition at 50 µg/disc ([9]; ATCC 10231, 24 h, read-out: IZ): > 12 mm; zone of inhibition at 50 µg/disc ([10]; DSM6425, 24 h, read-out: IZ): 9 mm; zone of inhibition at 50 µg/disc ([11]; DSM 1346, 24 h, read-out: IZ): 9 mm; MFC [18]: > 48 µg/mL; MIC [18]: 48 µg/mL (≈ 180 µM); MFC [19]: 48 µg/mL (≈ 180 µM); MIC [19]: 32 µg/mL (≈ 120 µM); MFC [20]: > 48 µg/mL; MIC [20]: 32 µg/mL (≈ 120 µM); Ratio [21]: 1.5
c1ccc(/N=c2\ssnc2-c2cc3ccccc3o2)cc1 | inactive | inactive | inactive | inactive | – | inactive | inactive | inactive | inactive | inactive | inactive | 10 | > 10 | 0 | inactive | –
c1ccc(/N=c2\ssnc2-c2cccs2)cc1 | inactive | inactive | inactive | inactive | – | inactive | inactive | inactive | inactive | inactive | inactive | > 10 | > 10 | 0 | inactive | –
S=c1ssnc1-c1cccs1 | inactive | inactive | inactive | inactive | – | inactive | inactive | inactive | inactive | inactive | inactive | > 10 | > 10 | 0 | inactive | –
c1ccc(/N=c2\ssnc2-c2ccccc2)cc1 | inactive | inactive | inactive | inactive | 6 | inactive | inactive | inactive | inactive | inactive | inactive | 10 | > 10 | 0 | – | –
